CXCR6 block: CXCR6 (human) receptor inhibition | O00574 | CHO-K1 PathHunter CXCR6 beta-arrestin, luminescence | inhibition, % at 20 µM | hit rate 0.36% among 360,000 | AID 602244; in the data active means inhibition above about 34%, passing the limit was not always enough;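 further: antagonist mode with CXCL16 agonist at 10 nM final; 0% = 10 nM CXCL16 with DMSO and 100% = unstimulated wells without agonist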
A3G deaminase: blocks human APOBEC3G single-stranded DNA deamination; inhibition, % at 20 µM; hit rate 0.28% among 330,000; recombinant A3G, ssDNA deamination FAM/TAMRA fluorescence; Q9HC16;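 active means inhibition of at least 40% at 20 µM, with no more than 30% in the related APOBEC3A deaminase screen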;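 further: plate controls were DMSO wells with A3G for no effect and wells lacking A3G enzyme for full effect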
A3A deaminase: inhibitors of human APOBEC3A DNA deaminase; P31941; recombinant A3A, FAM/TAMRA ssDNA deamination fluorescence; inhibition, % at 20 µM; hit rate 0.41% among 330,000; AID 493011;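 active means at least 40% inhibition at 20 µM here, with at most 30% in a related deaminase screen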;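 further: plate controls were A3A with DMSO for no effect and wells lacking A3A enzyme for full effect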
APJ antagonist: blocks the human apelin receptor APJ; CHO-K1 APJ beta-arrestin complementation, luminescence; inhibition, % at 20 µM; hit rate 0.32% among 330,000; AID 2521;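 active means inhibition above about 40% at 20 µM, limit read from the data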;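 further: cells challenged with 10 nM apelin-13 agonist together with compound; plate controls were apelin-13 plus DMSO wells for no effect and DMSO wells lacking apelin-13 for full effect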
APJ agonist: agonists of human APJ apelin receptor; P35414; activation, % at 20 µM; CHO-K1 APJ PathHunter beta-arrestin, luminescence; 0% DMSO wells, 100% apelin; hit rate 0.11% among 330,000;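 active means activation more than six SD over the plate average, tested at 20 µM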;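 further: 0% = DMSO alone and 100% = apelin-13 at 10 nM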
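Test system: CHO-K1 APJ beta-arrestin complementation cell line. Amount: cell density 1000 per well. Controls: DMSO negative, 10 nM Apelin-13 positive. Signal: luminescent beta-gal fragment complementation, chemiluminescent substrate. Read-out basis: agonist-driven arrestin binding to APJ. Timing: compound stimulation 90 min at 25 °C, detection 60 min.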
CCR6 antag: CCR6 (human) receptor antagonism. P51684. CHO-K1 CCR6 PathHunter beta-arrestin, luminescence, CCL20-stimulated. inhibition, % at 20 µM. hit rate 0.49% among 340,000;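 active means compounds whose inhibition of the agonist-driven luminescence signal at 20 µM reaches about 50%, limit read from the data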;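 further: cells stimulated with CCL20 at 14 nM final; plate controls were DMSO with CCL20 for no effect and DMSO without agonist for full effect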
Target sequence (P51684 whole entry, looked up): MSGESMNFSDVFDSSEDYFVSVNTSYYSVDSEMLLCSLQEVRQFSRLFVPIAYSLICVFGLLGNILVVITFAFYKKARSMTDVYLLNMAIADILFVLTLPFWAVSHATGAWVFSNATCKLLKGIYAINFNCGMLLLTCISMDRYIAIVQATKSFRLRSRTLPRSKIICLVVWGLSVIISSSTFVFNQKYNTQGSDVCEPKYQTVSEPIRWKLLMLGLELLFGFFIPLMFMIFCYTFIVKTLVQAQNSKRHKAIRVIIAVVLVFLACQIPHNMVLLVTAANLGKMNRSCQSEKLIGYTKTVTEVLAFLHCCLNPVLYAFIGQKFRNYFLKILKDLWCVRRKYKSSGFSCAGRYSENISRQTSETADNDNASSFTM
CXCR6 antag conf: CXCR6 antagonism confirmation, single concentration; CHO-K1 CXCR6 PathHunter beta-arrestin, luminescence; hit rate 65% among 700; shares compounds with CXCR6 block; AID 602409; inhibition, % at 20 µM;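 active means mean inhibition over four retests above 40%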;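 further: receptor stimulated with 10 nM CXCL16 agonist; beta-galactosidase fragment complementation upon beta-arrestin recruitment to receptor; plate controls were CXCL16 plus DMSO for no effect and DMSO without CXCL16 for full effect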
Numbers without * were called inactive; . = no result given. Shown are actives, neighbours in structure and some others; about 1.4% of the full set was active somewhere.

SMILES	CXCR6 block	A3G deaminase	A3A deaminase	APJ antagonist	APJ agonist	CCR6 antag	CXCR6 antag conf
Cc1ccc(NC(=S)N/N=C/c2ccc([N+](=O)[O-])s2)cc1	51.7*	-7.9	-2.3	-20.5	0.7	71.5*	72.0*
COc1ccccc1CN(C)C[C@@H]1OCc2cnnn2CCCC(=O)N([C@H](C)CO)C[C@H]1C	2.7	.	.	.	.	.	.
O=C(c1cc(-c2ccc(Br)cc2)n[nH]1)N1CCN(C(=O)c2ccccc2Br)CC1	-0.9	-2.9	2.6	-7.1	1.1	5.6	.
COC(=O)C1=C(C)N(Cc2ccccc2)C(=NCc2cc(OC)c(OC)c(OC)c2)N[C@H]1c1cccc(F)c1	6.0	-4.4	18.7	13.6	2.2	-10.4	.
Cc1ccc(NS(=O)(=O)c2cc([N+](=O)[O-])ccc2NNC(=S)Nc2cc(C)ccc2C)c(C)c1	63.2*	-6.1	0.9	53.4*	-8.1	86.4*	64.3*
CC(=O)NC(=S)NNC(=O)CCc1ccccc1	17.0	7.1	-6.3	22.8	-3.8	-1.3	.
COC(=O)c1ccc2c(=O)n(CCCCCC(=O)O)c(=O)[nH]c2c1	-3.4	3.0	-2.9	-9.6	-0.9	2.5	.
C/C(=N/NS(=O)(=O)c1ccc(CC(C)C)cc1)c1ccncc1	-5.0	-7.7	-3.5	-5.4	-3.3	0.6	.
CCNC(=O)c1sc(=S)n(CC)c1N	-13.0	-0.8	2.2	23.6	-0.9	-17.0	.
CCOC(=O)c1sc2nc(SCC#N)n(CC3CCCO3)c(=O)c2c1C (stereo unspecified)	60.9*	-1.0	2.9	24.3	-6.0	7.5	13.2
Cc1cc(-c2csc(N)n2)c(C)n1CCc1ccccc1	12.3	2.6	-0.7	1.3	0.8	19.4	.
Cc1cc(C)c(OCC(=O)Nc2nc(-c3ccccn3)cs2)c(C)c1	51.6*	-4.0	1.3	-9.1	-3.5	.	39.0
COc1cc(CNc2ncnc3c2ncn3[C@H]2CN(Cc3ccco3)C[C@@H](CO)O2)cc(OC)c1OC	-2.9	.	.	.	.	.	.
O=C1CC(c2ccco2)Cc2nc(N3CCc4ccccc4C3)ncc21 (stereo unspecified)	43.5*	2.9	3.8	10.1	-3.4	28.6	-1.8
C=C1CC(COc2cc(=O)oc3ccccc23)(c2ccccc2)OC1=O (stereo unspecified)	88.9*	.	.	.	.	100.3*	89.6*
CCOc1ccc(-c2c(C(=O)N/N=C/c3ccc(O)cc3)nnn2-c2nonc2N)cc1	0.6	-6.3	-3.8	4.7	-3.8	-2.3	.
COc1ccc(NC(=S)NNc2ccc([N+](=O)[O-])cc2S(=O)(=O)Nc2ccc(C)cc2C)cc1	49.2*	-5.2	-1.1	0.9	0.0	77.2*	56.4*

Source: PubChem BioAssay (Sanford-Burnham Center for Chemical Genomics)
